≈ marks a conversion by molar mass, not a printed value. Calls of active or inactive are those of the source. No cut-off for these calls is given here.
Key:
[1] = system: Staphylococcus aureus; test: Antimicrobial activity against Staphylococcus aureus after 24 hrs by two fold serial dilution method; assay type: functional, organism-based
In short: (§1)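 MIC determined in vitro by two-fold serial dilution, following the procedure recommended by the Clinical and Laboratory Standards Institute (CLSI).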

[2] = system: Pseudomonas aeruginosa; test: Antimicrobial activity against Pseudomonas aeruginosa after 24 hrs by two fold serial dilution method; assay type: functional
In short: (§2)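 MICs by CLSI-recommended two-fold serial broth dilution against the listed bacterial strains.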

[3] = system: Pseudomonas aeruginosa; test: Antimicrobial activity against Pseudomonas aeruginosa ATCC 27853 after 24 hrs by two fold serial dilution method; assay type: functional; in short: as §2
[4] = system: Escherichia coli; test: Antimicrobial activity against Escherichia coli after 24 hrs by two fold serial dilution method; assay type: functional; in short: as §2
[5] = system: Escherichia coli; test: Antimicrobial activity against Escherichia coli ATCC 25922 after 24 hrs by two fold serial dilution method; assay type: functional; conditions: for MIC: ATCC 25922, 24 h; in short: as §2
[6] = system: Staphylococcus aureus; test: Antimicrobial activity against Staphylococcus aureus ATCC 25923 after 24 hrs by two fold serial dilution method; assay type: functional; in short: as §2
[7] = system: Staphylococcus aureus; test: Antimicrobial activity against methicillin-resistant Staphylococcus aureus after 24 hrs by two fold serial dilution method; assay type: functional; in short: as §2
[8] = system: Enterococcus faecalis; test: Antimicrobial activity against Enterococcus faecalis after 24 hrs by two fold serial dilution method; assay type: functional, organism-based; in short: as §1
[9] = system: Staphylococcus aureus; test: Antimicrobial activity against Staphylococcus aureus ATCC 29213 after 24 hrs by two fold serial dilution method; assay type: functional; in short: as §2
[10] = system: Klebsiella pneumoniae; test: Antimicrobial activity against Klebsiella pneumoniae after 24 hrs by two fold serial dilution method; assay type: functional, organism-based; in short: as §1
[11] = system: Acinetobacter baumannii; test: Antimicrobial activity against Acinetobacter baumannii after 24 hrs by two fold serial dilution method; assay type: functional; in short: as §1
[12] = system: Staphylococcus aureus; test: Antimicrobial activity against methicillin-resistant Staphylococcus aureus measured every 24 hrs post passages for 16 days; assay type: functional, organism-based
In short: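 Resistance-development study in MRSA, with MIC re-measured over serial passages. Norfloxacin and chloromycin were run alongside as reference drugs.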

[13] = system: Escherichia coli; test: Potency index, ratio of norfloxacin MIC to compound MIC against Escherichia coli ATCC 25922; assay type: functional
[14] = target: Albumin (Homo sapiens, UniProt P02768); test: Binding affinity to human serum albumin by UV-visible absorption spectroscopy; assay type: ADME; conditions: isolated protein
Chain of Albumin (P02768 whole entry): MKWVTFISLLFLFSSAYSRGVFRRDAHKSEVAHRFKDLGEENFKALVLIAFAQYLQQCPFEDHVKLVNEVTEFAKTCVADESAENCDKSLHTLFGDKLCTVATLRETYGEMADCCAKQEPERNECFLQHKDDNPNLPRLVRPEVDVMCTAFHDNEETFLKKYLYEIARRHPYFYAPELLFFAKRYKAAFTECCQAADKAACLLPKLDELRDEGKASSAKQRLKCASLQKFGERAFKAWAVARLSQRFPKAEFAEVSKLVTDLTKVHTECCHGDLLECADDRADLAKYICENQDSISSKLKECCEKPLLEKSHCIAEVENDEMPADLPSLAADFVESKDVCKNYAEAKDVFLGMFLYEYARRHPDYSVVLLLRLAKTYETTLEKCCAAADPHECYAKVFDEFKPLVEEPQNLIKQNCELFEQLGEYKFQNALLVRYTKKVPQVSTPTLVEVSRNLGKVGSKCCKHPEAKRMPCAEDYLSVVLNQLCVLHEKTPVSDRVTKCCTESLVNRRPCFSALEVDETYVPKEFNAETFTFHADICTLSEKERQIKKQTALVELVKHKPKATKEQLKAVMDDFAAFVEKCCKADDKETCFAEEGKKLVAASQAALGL

[15] = system: Staphylococcus aureus; test: Bactericidal activity against methicillin-resistant Staphylococcus aureus assessed as log reduction in bacterial count at 4 times MIC measured up to 7 hrs by time kill assay; assay type: functional
In short: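 Time-kill kinetics against MRSA with the compound at 4 × MIC. Viable bacteria were counted over time as log CFU/mL.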

[16] = system: Escherichia coli; test: Potency index, ratio of chloromycin MIC to compound MIC against Escherichia coli ATCC 25922; assay type: functional
[17] = system: Staphylococcus aureus; test: Membrane permeabilization of methicillin-resistant Staphylococcus aureus cytoplasmic membrane at 12 times MIC after 60 mins by propidium iodide staining based fluorescence assay; assay type: functional, organism-based
In short: (§3)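 Cytoplasmic membrane permeabilization of MRSA or E. coli with propidium iodide. Fluorescence intensity of the compound/PI-treated bacterial mixtures was followed over time up to steady state, with two control groups run in parallel.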

[18] = Cytotoxicity against […] RAW264.7 cells assessed as cell viability at 128 ug/ml after 24 hrs by MTT assay; assay type: cell-based; conditions: read-out: Activity
In short: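 Cytotoxicity in […] RAW 264.7 macrophages by MTT assay at concentrations up to 128 μg/mL. Read-out was percent cell viability.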

[19] = system: DNA; test: Induction of methicillin-resistant Staphylococcus aureus DNA intercalation assessed as compound-DNA complex formation incubated for 1 hr by UV-visible absorption spectroscopy; assay type: nucleic-acid assay
[20] = system: Escherichia coli; test: Membrane permeabilization of Escherichia coli cytoplasmic membrane at 12 times MIC after 60 mins by propidium iodide staining based fluorescence assay; assay type: functional, organism-based; in short: as §3
[21] = system: Acinetobacter baumannii; test: Potency index, ratio of chloromycin MIC to compound MIC against Acinetobacter baumannii; assay type: functional

Structure (SMILES)	Activity [1]	Activity [2]	Activity [3]	Activity [4]	Activity [5]	Activity [6]	Activity [7]	Activity [8]	Activity [9]	Activity [10]	Activity [11]	also measured
O=C1c2cccc3c(Br)ccc(c23)C(=O)N1Nc1nccs1	Active	Active	Active	Active	Active	Active	Active	Active	Active	Active	Active	–
CCCCCCCCCCN1CCN(c2ccc3c4c(cccc24)C(=O)N(Nc2nccs2)C3=O)CC1	inactive	inactive	inactive	inactive	inactive	inactive	inactive	inactive	inactive	inactive	inactive	–
CCn1cc(C(=O)O)c(=O)c2cc(F)c(N3CCNCC3)cc21 [NORFLOXACIN]	–	–	–	–	–	–	–	–	–	–	–	MIC [5]: 8 µg/mL (≈ 25.1 µM); MIC [11]: 8 µg/mL (≈ 25.1 µM)
O=C1c2cccc3c(N4CCNCC4)ccc(c23)C(=O)N1Nc1nccs1	–	–	–	–	–	–	–	–	–	–	inactive	Activity [12]: Active; Ratio [13]: 2; MIC [2]: 4 to 16 µg/mL (≈ 10.5 to 42.2 µM); Activity [14]: Active; Activity [15]: >3 CFU/ml; MIC ([3]; ATCC 27853, 24 h): 4 to 16 µg/mL (≈ 10.5 to 42.2 µM); MIC [4]: 4 to 16 µg/mL (≈ 10.5 to 42.2 µM); MIC [5]: 4 to 16 µg/mL (≈ 10.5 to 42.2 µM); MIC ([6]; ATCC 25923, 24 h): 4 µg/mL (≈ 10.5 µM); Ratio [16]: 4; MIC [7]: 4 µg/mL (≈ 10.5 µM); Activity [17]: Active; viability at 24 h, 128 ug/ml [18]: 80.1%; Activity [19]: Active; MIC ([9]; ATCC 29213, 24 h): 2 µg/mL (≈ 5.27 µM); Activity [20]: Active
CCCCCCCCCCCCN1CCN(c2ccc3c4c(cccc24)C(=O)N(Nc2nccs2)C3=O)CC1	inactive	inactive	inactive	inactive	inactive	inactive	inactive	inactive	inactive	inactive	inactive	–
O=C1c2cccc3c(N4CCOCC4)ccc(c23)C(=O)N1Nc1nccs1	–	–	–	–	–	–	–	–	–	–	–	Ratio [21]: 2; MIC [11]: 8 µg/mL (≈ 21 µM)
CCCCCCCCCCCCCCCCN1CCN(c2ccc3c4c(cccc24)C(=O)N(Nc2nccs2)C3=O)CC1	inactive	inactive	inactive	inactive	inactive	inactive	inactive	inactive	inactive	inactive	inactive	–

— ChEMBL document CHEMBL4138260, “Novel Naphthalimide Aminothiazoles as Potential Multitargeting Antimicrobial Agents” (ACS Med Chem Lett, 2017)
